Reference: ChEMBL document CHEMBL5614453 (ACS Med Chem Lett, 2024)
Active and inactive are the calls of the source.

Tests used:
[1] = molecular target: Carbonic anhydrase 1 (Homo sapiens, UniProt P00915); test: Inhibition of human CA1 preincubated for 15 mins by phenol red dye based stopped flow CO2 hydration assay
[2] = molecular target: Carbonic anhydrase 2 (Homo sapiens, UniProt P00918); test: Inhibition of human CA2 preincubated for 15 mins by phenol red dye based stopped flow CO2 hydration assay
[3] = molecular target: Carbonic anhydrase 4 (Homo sapiens, UniProt P22748); test: Inhibition of human CA4 preincubated for 15 mins by phenol red dye based stopped flow CO2 hydration assay
Sequence of Carbonic anhydrase 4 (P22748 whole entry): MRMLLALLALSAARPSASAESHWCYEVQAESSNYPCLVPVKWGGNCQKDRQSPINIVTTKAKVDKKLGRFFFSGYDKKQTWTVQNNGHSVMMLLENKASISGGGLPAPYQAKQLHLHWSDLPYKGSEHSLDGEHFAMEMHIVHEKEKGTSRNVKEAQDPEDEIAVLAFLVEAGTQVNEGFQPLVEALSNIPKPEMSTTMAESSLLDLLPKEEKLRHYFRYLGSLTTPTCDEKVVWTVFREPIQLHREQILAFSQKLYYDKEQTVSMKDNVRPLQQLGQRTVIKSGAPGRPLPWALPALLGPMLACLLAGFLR

[4] = molecular target: Carbonic anhydrase 7 (Homo sapiens, UniProt P43166); test: Inhibition of human CA7 preincubated for 15 mins by phenol red dye based stopped flow CO2 hydration assay
Sequence of Carbonic anhydrase 7 (P43166 whole entry): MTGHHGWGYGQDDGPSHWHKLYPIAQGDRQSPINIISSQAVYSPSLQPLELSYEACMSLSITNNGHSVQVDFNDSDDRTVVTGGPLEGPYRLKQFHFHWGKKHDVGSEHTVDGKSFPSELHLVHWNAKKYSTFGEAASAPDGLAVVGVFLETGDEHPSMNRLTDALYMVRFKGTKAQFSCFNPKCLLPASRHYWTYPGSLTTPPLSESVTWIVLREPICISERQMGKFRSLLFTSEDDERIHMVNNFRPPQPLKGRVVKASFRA

[5] = molecular target: Carbonic anhydrase 9 (Homo sapiens, UniProt Q16790); test: Inhibition of human CA9 preincubated for 15 mins by phenol red dye based stopped flow CO2 hydration assay
[6] = molecular target: Carbonic anhydrase 12 (Homo sapiens, UniProt O43570); test: Inhibition of human CA12 preincubated for 15 mins by phenol red dye based stopped flow CO2 hydration assay
Sequence of Carbonic anhydrase 12 (O43570 whole entry): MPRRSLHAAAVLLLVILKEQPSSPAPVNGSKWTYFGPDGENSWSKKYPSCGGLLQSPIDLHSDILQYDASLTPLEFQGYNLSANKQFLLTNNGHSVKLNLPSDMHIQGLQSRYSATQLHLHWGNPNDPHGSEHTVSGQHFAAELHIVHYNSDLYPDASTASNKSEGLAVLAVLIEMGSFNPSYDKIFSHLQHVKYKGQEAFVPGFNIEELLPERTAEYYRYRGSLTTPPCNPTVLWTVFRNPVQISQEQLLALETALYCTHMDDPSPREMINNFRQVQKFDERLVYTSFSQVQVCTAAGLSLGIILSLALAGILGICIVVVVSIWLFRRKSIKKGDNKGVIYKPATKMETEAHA

[7] = test system: Mus musculus; test: Antihyperalgesic activity in CFA induced CD-1 albino mouse assessed as inhibition of thermal hyperalgesia by measuring licking latency at 220 mg/kg, po measured every 20 mins by hot plate test; format: functional, organism-based
In short: (§1)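 Hot plate test before dosing and every 20 min after. Time (s) to first hind-paw licking recorded. Mean of 6 mice from 2 experimental sets; compared with pretest (0 min) and vehicle controls.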

[8] = test system: Mus musculus; test: Antihyperalgesic activity in CFA induced CD-1 albino mouse assessed as inhibition of mechanical hyperalgesia by measuring paw withdrawal latency at 220 mg/kg, po measured every 20 mins by paw pressure test; format: functional, organism-based
In short: (§2)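 Mechanical hyperalgesia measured by Paw Pressure test before dosing and every 20 min afterward, as paw-withdrawal latency (s). Values are means of 6 mice over 2 experimental sets; statistics vs pretest (0 min) and vs vehicle-treated controls.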

[9] = test system: Mus musculus; test: Antihyperalgesic activity in CFA induced CD-1 albino mouse assessed as inhibition of mechanical allodynia by measuring paw withdrawal threshold at 220 mg/kg, po measured every 20 mins by von frey test; format: functional, organism-based
In short: (§3)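 Von Frey testing before dosing and every 20 min afterward. Read-out is the weight (g) the animal tolerated on the paw. Mean of 6 mice from 2 experimental sets; compared with pretest (0 min) and with vehicle-treated controls.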

[10] = test system: Mus musculus; test: Antihyperalgesic activity in CFA induced CD-1 albino mouse assessed as inhibition of thermal hyperalgesia by measuring licking latency at 330 mg/kg, po measured after 20 to 100 mins by hot plate test; format: functional, organism-based; details: time 20-100 min; in short: as §1
[11] = test system: Mus musculus; test: Antihyperalgesic activity in CFA induced CD-1 albino mouse assessed as inhibition of mechanical hyperalgesia by measuring paw withdrawal latency at 330 mg/kg, po measured after 20 to 100 mins by paw pressure test; format: functional, organism-based; details: time 20-100 min; in short: as §2
[12] = test system: Mus musculus; test: Antihyperalgesic activity in CFA induced CD-1 albino mouse assessed as inhibition of mechanical allodynia by measuring paw withdrawal threshold at 330 mg/kg, po measured after 20 to 100 mins by von frey test; format: functional, organism-based; details: time 20-100 min; in short: as §3
[13] = test system: Mus musculus; test: Antihyperalgesic activity in po dosed CFA induced CD-1 albino mouse assessed as inhibition of mechanical allodynia by measuring paw withdrawal threshold measured every 20 mins by von frey test; format: functional, organism-based; details: dose 50-200 mg/kg; in short: as §3
[14] = test system: Mus musculus; test: Antihyperalgesic activity in po dosed CFA induced CD-1 albino mouse assessed as inhibition of thermal hyperalgesia by measuring licking latency measured every 20 mins by hot plate test; format: functional, organism-based; details: dose 50-200 mg/kg; in short: as §1
[15] = test system: Mus musculus; test: Antihyperalgesic activity in po dosed CFA induced CD-1 albino mouse assessed as inhibition of mechanical hyperalgesia by measuring paw withdrawal latency measured every 20 mins by paw pressure test; format: functional, organism-based; details: dose 50-200 mg/kg; in short: as §2
[16] = test system: Mus musculus; test: Antihyperalgesic activity in CFA induced CD-1 albino mouse assessed as inhibition of thermal hyperalgesia by measuring licking latency at 50 to 200 mg/kg, po measured after 40 mins by hot plate test; format: functional, organism-based; details: dose 50-200 mg/kg; in short: as §1
[17] = test system: Mus musculus; test: Antihyperalgesic activity in CFA induced CD-1 albino mouse assessed as inhibition of mechanical hyperalgesia by measuring paw withdrawal latency at 50 to 200 mg/kg, po measured after 40 mins by paw pressure test; format: functional, organism-based; details: dose 50-200 mg/kg; in short: as §2
[18] = test system: Mus musculus; test: Antihyperalgesic activity in CFA induced CD-1 albino mouse assessed as inhibition of mechanical allodynia by measuring paw withdrawal threshold at 50 to 200 mg/kg, po measured after 40 mins by von frey test; format: functional, organism-based; details: dose 50-200 mg/kg; in short: as §3
[19] = test system: Mus musculus; test: Antihyperalgesic activity in CFA induced CD-1 albino mouse assessed as inhibition of thermal hyperalgesia by measuring licking latency at 50 to 200 mg/kg, po measured after 80 mins by hot plate test; format: functional, organism-based; details: dose 50-200 mg/kg; in short: as §1
[20] = test system: Mus musculus; test: Antihyperalgesic activity in CFA induced CD-1 albino mouse assessed as inhibition of mechanical hyperalgesia by measuring paw withdrawal latency at 50 to 200 mg/kg, po measured after 80 mins by paw pressure test; format: functional, organism-based; details: dose 50-200 mg/kg; in short: as §2
[21] = test system: Mus musculus; test: Antihyperalgesic activity in CFA induced CD-1 albino mouse assessed as inhibition of mechanical allodynia by measuring paw withdrawal threshold at 50 to 200 mg/kg, po measured after 80 mins by von frey test; format: functional, organism-based; details: dose 50-200 mg/kg; in short: as §3
[22] = test system: Mus musculus; test: Antihyperalgesic activity in CFA induced CD-1 albino mouse assessed as increase in pain threshold by measuring licking latency at 270 mg/kg, po measured after 40 mins by hot plate test; format: functional, organism-based
In short: (§4)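 Mice received an intraplantar CFA injection, and vehicle-treated animals served as controls. Thermal hyperalgesia was measured by hot plate as time in s to the first hind-paw licking. Readings were taken before dosing and every 20 min afterwards. Values are the mean of 6 mice from 2 experimental sets.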

[23] = test system: Mus musculus; test: Antihyperalgesic activity in CFA induced CD-1 albino mouse assessed as inhibition of mechanical hyperalgesia by measuring paw withdrawal latency at 270 to 405 mg/kg, po measured every 20 mins by paw pressure test; format: functional, organism-based; details: dose 270-405 mg/kg
In short: (§5)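 Inflammatory pain was induced by intraplantar CFA, with vehicle-treated controls. Mechanical hyperalgesia was measured by paw pressure test as paw withdrawal latency (s), before dosing and every 20 min after. Values are the mean of 6 mice from 2 experimental sets.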

[24] = test system: Mus musculus; test: Antihyperalgesic activity in CFA induced CD-1 albino mouse assessed as inhibition of mechanical allodynia by measuring paw withdrawal threshold at 270 to 405 mg/kg, po measured every 20 mins by von frey test; format: functional, organism-based; details: dose 270-405 mg/kg
[25] = test system: Mus musculus; test: Antihyperalgesic activity in CFA induced CD-1 albino mouse assessed as increase in pain threshold by measuring paw withdrawal latency at 270 mg/kg, po measured after 40 mins by paw pressure test; format: functional; in short: as §5
[26] = test system: Mus musculus; test: Antihyperalgesic activity in CFA induced CD-1 albino mouse assessed as increase in pain threshold by measuring paw withdrawal latency at 270 mg/kg, po measured after 40 mins by von frey test; format: functional
In short: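 Intraplantar CFA was used to induce inflammatory pain in mice, with vehicle-treated controls. Mechanical allodynia was measured by Von Frey test as the weight (g) tolerated on the paw, before dosing and every 20 min after. Values are the mean of 6 mice from 2 experimental sets.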

[27] = test system: Mus musculus; test: Antihyperalgesic activity in CFA induced CD-1 albino mouse assessed as increase in pain threshold by measuring licking latency at 405 mg/kg, po measured after 40 mins by hot plate test; format: functional, organism-based; in short: as §4
[28] = test system: Mus musculus; test: Antihyperalgesic activity in CFA induced CD-1 albino mouse assessed as increase in pain threshold by measuring paw withdrawal latency at 405 mg/kg, po measured after 40 mins by paw pressure test; format: functional, organism-based; in short: as §5
[29] = test system: Mus musculus; test: Antihyperalgesic activity in CFA induced CD-1 albino mouse assessed as increase in pain threshold by measuring paw withdrawal latency at 405 mg/kg, po measured after 40 mins by von frey test; format: functional, organism-based

Sequence of Carbonic anhydrase 1 (P00915 whole entry): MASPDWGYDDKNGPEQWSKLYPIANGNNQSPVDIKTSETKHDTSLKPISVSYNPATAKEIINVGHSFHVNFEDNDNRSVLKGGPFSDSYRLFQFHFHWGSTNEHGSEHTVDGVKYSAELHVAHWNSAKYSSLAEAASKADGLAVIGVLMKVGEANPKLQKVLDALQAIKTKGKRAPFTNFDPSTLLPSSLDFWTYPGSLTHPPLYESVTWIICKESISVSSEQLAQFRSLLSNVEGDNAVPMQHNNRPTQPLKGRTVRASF

CC(=O)Sc1ccccc1C(=O)O
Ki [1]: 72.5 µM | Ki [2]: 64.3 µM | Ki [3]: 77.3 µM | Ki [4]: 18.5 µM | Ki [5]: 10.9 µM | Ki [6]: 14 µM | Activity [7]: Active | Activity [8]: Active | Activity [9]: Active | Activity [10]: Active | Activity [11]: Active | Activity [12]: Active

CC(=O)Oc1ccccc1C(=O)O [ASPIRIN]
Activity [13]: Dose-Dependent Effect | Activity [14]: Dose-Dependent Effect | Activity [15]: Dose-Dependent Effect | Ki [1]: > 100 µM | Ki [3]: > 100 µM | Ki [4]: > 100 µM | Ki [5]: > 100 µM | Ki [6]: > 100 µM | Activity [16]: Active | Activity [17]: Active | Activity [18]: Active | Activity [19]: inactive | Activity [20]: inactive | Activity [21]: inactive

CC(=O)[Se]c1ccccc1C(=O)O
Ki [1]: 5.2 µM | Ki [2]: 32 µM | Ki [3]: 48 µM | Ki [4]: 5.2 µM | Ki [5]: 1.4 µM | Ki [6]: 8.2 µM | Activity [22]: Active | Activity [23]: Active | Activity [24]: Active | Activity [25]: >50% | Activity [26]: >50% | Activity [27]: inactive | Activity [28]: inactive | Activity [29]: inactive
